Data taken from ChEMBL document CHEMBL2169788, “Bioisosteric transformations and permutations in the triazolopyrimidine scaffold to identify the minimum pharmacophore required for inhibitory activity against Plasmodium falciparum dihydroorotate dehydrogenase” (J Med Chem, 2012).

Experiments:
[1] = tested on: Liver microsomes; assay: Half life in human liver microsomes at 1 uM by LC/MS analysis; type: ADME, Microsome
Summary of the method: (§1)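 Compound at 1 μM incubated at 37°C with pooled human or mouse liver microsomes (0.4 mg/mL protein). Reaction started with NADPH-regenerating system (1 mg/mL NADP, 1 mg/mL glucose-6-phosphate, 1 U/mL G6PDH, 0.67 mg/mL MgCl2) and quenched at time points with ice-cold acetonitrile. Parent loss tracked by LC/MS against a microsomal-matrix calibration curve. First-order depletion rate constant came from an exponential decay fit.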

[2] = tested on: Liver microsomes; assay: Drug metabolism in human liver microsomes by LC/MS analysis; type: ADME, Microsome; summary of the method: as §1
[3] = tested on: Liver microsomes; assay: Intrinsic clearance in human liver microsomes assessed per mg of protein at 1 uM by LC/MS analysis; type: ADME, Microsome; summary of the method: as §1
[4] = tested on: Plasmodium berghei; assay: Antimalarial activity against erythrocytic stage of Plasmodium berghei NK65 infected in BALB/c mouse assessed as reduction in parasitemia at 50 mg/kg, po administered QD for 4 days starting 1 day post-infection measured 24 hrs post-last dose relative to vehicle-treated control; type: functional; parameters: scale not given: the % may be the effect or the level left
Summary of the method: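 Female BALB/c mice, 8–10 weeks old, infected IP with 2×10^7 infected erythrocytes (200 μL) 24 h before first dose; minimum 0.1% parasitemia confirmed before treatment. Oral dosing 1× daily for 4 consecutive days, vehicle or chloroquine (10 mg/kg oral, same schedule) as controls. Parasitemia from Wright-Giemsa-stained thin blood smears, tail-vein bleeds daily.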

[5] = tested on: Mus musculus; assay: Toxicity in Swiss mouse assessed as adverse effects at 10 mg/kg, po; type: organism-based; parameters: dose 10 mg/kg, route oral; conditions: in vivo
Summary of the method: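 Mice watched for adverse reactions after one oral 10 mg/kg dose, given as a suspension in aqueous carboxymethylcellulose/benzyl alcohol/Tween 80 vehicle.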

[6] = Plasma concentration in Swiss mouse at 10 mg/kg, po at 16 hrs; type: ADME, organism-based; parameters: dose 10 mg/kg, route oral
Summary of the method: (§2)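 Single 10 mg/kg oral gavage dose (0.1 mL) given as a suspension in 0.5% w/v Na carboxymethylcellulose, 0.5% v/v benzyl alcohol, 0.4% v/v Tween 80. Food and water ad libitum. One cardiac-puncture blood sample per mouse at 1, 2, 4, 7.5, 16 and 24 h. Heparinised plasma stored at –20°C, acetonitrile-precipitated and quantified by LC-MS against a plasma calibration curve; quantitation limit 0.003 μM.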

[7] = Plasma concentration in Swiss mouse at 10 mg/kg, po up to 4 hrs; type: ADME, organism-based; parameters: dose 10 mg/kg, route oral; summary of the method: as §2
[8] = Cmax in Swiss mouse at 10 mg/kg, po; type: ADME, organism-based; parameters: dose 10 mg/kg, route oral; conditions: in vivo; summary of the method: as §2
[9] = Drug metabolism in mouse liver microsomes by LC/MS analysis; type: ADME, Microsome; summary of the method: as §1
[10] = tested on: Liver; assay: Intrinsic clearance in mouse liver microsomes assessed per mg of protein at 1 uM by LC/MS analysis; type: ADME, Microsome; summary of the method: as §1
[11] = tested on: Liver; assay: Half life in mouse liver microsomes at 1 uM by LC/MS analysis; type: ADME, Microsome; summary of the method: as §1
[12] = target: T1, Dihydroorotate dehydrogenase (Plasmodium falciparum, UniProt Q54A96); assay: Inhibition of Plasmodium falciparum DHODH expressed in Escherichia coli DH5alpha using 2,6-dichoroindophenol substrate by spectrophotometric analysis
T1 sequence (Q54A96 whole entry): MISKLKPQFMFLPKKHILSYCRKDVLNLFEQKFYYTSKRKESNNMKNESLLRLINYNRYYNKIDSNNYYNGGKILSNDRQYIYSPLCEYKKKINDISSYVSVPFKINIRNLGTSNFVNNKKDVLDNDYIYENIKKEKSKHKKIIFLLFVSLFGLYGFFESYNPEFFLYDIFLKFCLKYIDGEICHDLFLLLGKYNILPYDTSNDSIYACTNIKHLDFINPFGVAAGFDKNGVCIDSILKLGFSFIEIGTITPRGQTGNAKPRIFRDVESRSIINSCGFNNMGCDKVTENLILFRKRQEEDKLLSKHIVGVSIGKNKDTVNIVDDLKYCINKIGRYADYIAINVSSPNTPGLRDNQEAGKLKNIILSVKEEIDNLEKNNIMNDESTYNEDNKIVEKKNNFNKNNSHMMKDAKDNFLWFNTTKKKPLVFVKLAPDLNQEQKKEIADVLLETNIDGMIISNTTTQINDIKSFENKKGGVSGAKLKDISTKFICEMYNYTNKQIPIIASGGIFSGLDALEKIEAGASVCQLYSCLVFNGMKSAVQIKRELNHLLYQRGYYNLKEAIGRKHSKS
Summary of the method: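 Recombinant purified enzyme; colorimetric steady-state assay following DCIP (120 micromolar) reduction at 600 nm, coupled to CoQ_D reoxidation. Started with enzyme (5–10 nM final), 20 °C. IC50 fitted across inhibitor concentrations, triplicate points each.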

[13] = Inhibition of Plasmodium berghei DHODH expressed in Escherichia coli DH5alpha using 2,6-dichoroindophenol substrate by spectrophotometric analysis
[14] = target: Dihydroorotate dehydrogenase (quinone), mitochondrial (Homo sapiens, UniProt Q02127); assay: Inhibition of human DHODH expressed in Escherichia coli BL21(DE3) using 2,6-dichoroindophenol substrate by spectrophotometric analysis
Dihydroorotate dehydrogenase (quinone), mitochondrial, sequence (Q02127 whole entry): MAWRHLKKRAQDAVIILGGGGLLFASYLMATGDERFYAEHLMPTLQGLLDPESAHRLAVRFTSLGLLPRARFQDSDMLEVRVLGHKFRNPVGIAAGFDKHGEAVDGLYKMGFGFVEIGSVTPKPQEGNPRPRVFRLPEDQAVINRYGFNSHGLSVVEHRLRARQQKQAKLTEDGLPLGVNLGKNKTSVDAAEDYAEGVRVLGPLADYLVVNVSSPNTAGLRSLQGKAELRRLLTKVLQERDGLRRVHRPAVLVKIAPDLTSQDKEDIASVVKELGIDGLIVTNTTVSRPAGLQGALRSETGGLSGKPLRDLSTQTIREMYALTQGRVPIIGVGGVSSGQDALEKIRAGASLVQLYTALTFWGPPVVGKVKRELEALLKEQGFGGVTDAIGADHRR

[15] = tested on: Plasmodium falciparum; assay: Antiplasmodial activity against Plasmodium falciparum 3D7 infected in human erythrocytes assessed as inhibition of [3H]hypoxanthine incorporation after 48 hrs; type: functional, organism-based
Summary of the method: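 Clone 3D7 grown in RPMI-1640 with 20% human type A+ plasma and 2% (w/v) red blood cells. Proliferation measured by standard [3H]-hypoxanthine uptake in infected erythrocytes.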

SMILES	IC50 [12]	IC50 [13]	IC50 [14]	EC50 [15]	further results
Cc1cc(Nc2ccc(C(F)(F)F)cc2)n2ccnc2n1	0.077 µM	0.17 µM	> 100 µM	0.32 µM	t1/2 [1]: 6.13 h; Drug metabolism [2]: Not Active; CLint [3]: 4.7 µL/min/mg; Activity [4]: 56%; Activity [5]: Non-toxic; concentration at 16 h [6]: < 3 nM; concentration at 4 h [7]: > 1000 nM; Cmax [8]: 3900 nM; Drug metabolism [9]: Not Active; CLint [10]: 34 µL/min/mg; t1/2 [11]: 0.863 h
Cc1nc(Nc2cnc3ccccc3c2)c2nc[nH]c2n1	27 µM	–	–	> 10 µM	–
Cc1nc(Nc2ccc3ncccc3c2)c2nc[nH]c2n1	> 25 µM	–	–	3.2 µM	–
Cc1nc(Nc2n[nH]cc2C#N)c2nc[nH]c2n1	> 100 µM	–	–	> 25 µM	–
Cc1nc(Nc2ccc3cc4ccccc4cc3c2)c2nc[nH]c2n1	4.8 µM	> 10 µM	–	3.2 µM	–
Cc1cc(Nc2ccc3ccccc3c2)c2nncn2n1	> 50 µM	> 50 µM	–	> 5 µM	–
Cc1nc(Nc2ccc3ccccc3c2)c2cn[nH]c2n1	> 100 µM	–	–	> 12.5 µM	–
Cc1nc(Nc2ccc3ccccc3c2)c2nc[nH]c2n1	0.44 µM	11 µM	> 100 µM	2.2 µM	–
Cc1cc(Nc2ccc3ccccc3c2)n2nccc2n1	0.4 µM	3.3 µM	> 100 µM	0.91 µM	–
Cc1cc(Nc2ccc3ccccc3c2)n2ncnc2c1	4.8 µM	6.3 µM	–	5.2 µM	–
Cc1cc(Nc2ccc3ccccc3c2)n2ccnc2n1	0.15 µM	2.8 µM	> 100 µM	0.19 µM	–
Cc1cc(NC(=O)c2ccc(C(F)(F)F)cc2)n2ncnc2n1	> 100 µM	> 100 µM	> 100 µM	> 50 µM	–
Cc1cc(NC(=O)c2ccccc2)n2ncnc2n1	> 100 µM	> 100 µM	> 100 µM	> 100 µM	–
